Results as given in ChEMBL document CHEMBL4152315, “Rational modification of a lead molecule: Improving the antifungal activity of indole - triazole - amino acid conjugates” (Eur J Med Chem, 2018).
In brackets after ≈: the same amount, converted by molar mass.

Tests used:
Aspergillus niger [1] = assay: Antifungal activity against Aspergillus niger MTCC 9933 after 72 hrs; format: functional; details: MTCC 9933, 72 h
How it was run: (§1)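 Broth tube dilution MIC: tested at 128, 64, 32, 16 and 8 μg/mL; Yeast Malt Broth for C. albicans, Czapek Dox Broth for A. niger. Inoculum 1×10³ CFU/mL final; 5% DMSO negative control, fluconazole reference. Incubated dark on rotary shaker (180 rpm), 28 °C, 48 h (C. albicans) or 72 h (A. niger); lowest concentration preventing visible growth recorded.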

Candida albicans [2] = assay: Antifungal activity against Candida albicans MTCC 3958 after 48 hrs; format: functional; details: MTCC 3958, 48 h; how it was run: as §1
Candida albicans [3] = assay: Antifungal activity against Candida albicans MTCC 3958 assessed as zone of growth inhibition after 48 hrs; format: functional
How it was run: (§2)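 Agar well diffusion: Malt Yeast Agar (C. albicans) or Czapek Yeast Extract Agar (A. niger) swabbed with 100 µL inoculum at 1×10^5 CFU/mL; 6 mm wells filled with 128 µg/50 µL compound in 5% DMSO (10% DMSO for poorly soluble ones). DMSO negative controls, fluconazole reference. 28 °C for 48 h; zone of inhibition as mean of triplicates.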

Aspergillus niger [4] = assay: Antifungal activity against Aspergillus niger MTCC 9933 assessed as zone of growth inhibition after 48 hrs; format: functional; how it was run: as §2
Erythrocyte = assay: Cytotoxicity against sheep RBC assessed as cell viability at 1 mg/ml after 24 hrs by MTT assay relative to control; format: cell-based, Ovis aries
How it was run: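 Sheep blood mixed 10:3 with Alsever's solution. Plasma was removed by centrifugation, and cells were washed three times in 1X PBS and diluted to 1×10^5 cells/mL. Cells were preincubated 24 h at 37 °C, then exposed to compound for 24 h at 37 °C. MTT (5 mg/ml stock) was added for 4 h, formazan was dissolved in DMSO, and A595 was read. Control wells received 10% DMSO diluent.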

Structure (SMILES) | MIC90 (Aspergillus niger [1]) | MIC90 (Candida albicans [2]) | inhibition zone (IZ) (Candida albicans [3]) | inhibition zone (IZ) (Aspergillus niger [4]) | Activity (Erythrocyte)
C#CCOc1ccc(C[C@H](NC(=O)C(=O)c2cn(CC#C)c3ccccc23)C(=O)OC)cc1 | 64 µg/mL (≈ 145 µM) | 64 µg/mL (≈ 145 µM) | 13 mm | 13 mm | 
COC(=O)CNC(=O)C(=O)c1cn(Cc2cn(Cc3ccccc3)nn2)c2ccccc12 | 64 µg/mL (≈ 148 µM) | 64 µg/mL (≈ 148 µM) | 12 mm | 11 mm | 
O=C(O)CC[C@H](NC(=O)C(=O)c1cn(Cc2cn(Cc3ccccc3)nn2)c2ccccc12)C(=O)O | > 32 µg/mL | 32 µg/mL (≈ 65.4 µM) | 14 mm | 12 mm | 
C#CCn1cc(C(=O)C(=O)N[C@@H](Cc2ccc(O)cc2)C(=O)OC)c2ccccc21 | 128 µg/mL (≈ 317 µM) | 64 µg/mL (≈ 158 µM) | 11 mm | 10 mm | 
O=C(N[C@@H](Cc1ccc(OCc2cn(Cc3ccccc3)nn2)cc1)C(=O)O)C(=O)c1cn(Cc2cn(Cc3ccccc3)nn2)c2ccccc12 | 32 µg/mL (≈ 46.1 µM) | 16 µg/mL (≈ 23 µM) | 16 mm | 15 mm | Non-Toxic
COC(=O)C[C@H](NC(=O)C(=O)c1cn(Cc2cn(Cc3ccccc3)nn2)c2ccccc12)C(=O)OC |  | 128 µg/mL (≈ 254 µM) | 11 mm |  | 
COC(=O)[C@H](Cc1ccc(OCc2cn(Cc3ccccc3)nn2)cc1)NC(=O)C(=O)c1cn(Cc2cn(Cc3ccccc3)nn2)c2ccccc12 | 64 µg/mL (≈ 90.3 µM) |  |  | 13 mm | 
COC(=O)[C@H](Cc1ccc(O)cc1)NC(=O)C(=O)c1c[nH]c2ccccc12 | > 128 µg/mL |  |  | 9 mm | 
OC(Cn1cncn1)(Cn1cncn1)c1ccc(F)cc1F [FLUCONAZOLE] | 8 µg/mL (≈ 26.1 µM) | 16 µg/mL (≈ 52.2 µM) | 19 mm | 18 mm | 
O=C(O)C[C@H](NC(=O)C(=O)c1cn(Cc2cn(Cc3ccccc3)nn2)c2ccccc12)C(=O)O | 64 µg/mL (≈ 135 µM) | 32 µg/mL (≈ 67.3 µM) | 15 mm | 13 mm | 
O=C(O)CNC(=O)C(=O)c1cn(Cc2cn(Cc3ccccc3)nn2)c2ccccc12 | 128 µg/mL (≈ 307 µM) | 32 µg/mL (≈ 76.7 µM) | 13 mm | 10 mm | 
C#CCn1cc(C(=O)C(=O)NCC(=O)OC)c2ccccc21 |  | 64 µg/mL (≈ 215 µM) | 11 mm |  | 
COC(=O)CC[C@H](NC(=O)C(=O)c1cn(Cc2cn(Cc3ccccc3)nn2)c2ccccc12)C(=O)OC | 64 µg/mL (≈ 124 µM) | 64 µg/mL (≈ 124 µM) | 10 mm | 11 mm | 
C#CCn1cc(C(=O)C(=O)N[C@@H](CC(=O)OC)C(=O)OC)c2ccccc21 |  | 64 µg/mL (≈ 173 µM) | 13 mm |  | 
C#CCn1cc(C(=O)C(=O)N[C@@H](CCC(=O)OC)C(=O)OC)c2ccccc21 |  | 128 µg/mL (≈ 333 µM) | 9 mm |  | 
C#CCn1cc(C(=O)C(=O)N[C@@H](Cc2c[nH]c3ccccc23)C(=O)OC)c2ccccc21 | > 128 µg/mL | 128 µg/mL (≈ 299 µM) | 10 mm | 9 mm | 
O=C(N[C@@H](Cc1c[nH]c2ccccc12)C(=O)O)C(=O)c1cn(Cc2cn(Cc3ccccc3)nn2)c2ccccc12 | > 32 µg/mL | 32 µg/mL (≈ 58.5 µM) | 14 mm | 14 mm | 
COC(=O)CC[C@H](NC(=O)C(=O)c1c[nH]c2ccccc12)C(=O)OC | > 128 µg/mL |  |  | 9 mm | 
O=C(N[C@@H](Cc1ccc(O)cc1)C(=O)O)C(=O)c1cn(Cc2cn(Cc3ccccc3)nn2)c2ccccc12 | > 32 µg/mL | 16 µg/mL (≈ 30.6 µM) | 15 mm | 13 mm | 
COC(=O)CNC(=O)C(=O)c1c[nH]c2ccccc12 |  | 128 µg/mL (≈ 492 µM) | 10 mm |  | 
COC(=O)C[C@H](NC(=O)C(=O)c1c[nH]c2ccccc12)C(=O)OC | 64 µg/mL (≈ 193 µM) | 32 µg/mL (≈ 96.3 µM) | 15 mm | 13 mm | 
COC(=O)[C@H](Cc1ccc(O)cc1)NC(=O)C(=O)c1cn(Cc2cn(Cc3ccccc3)nn2)c2ccccc12 | 128 µg/mL (≈ 238 µM) | 128 µg/mL (≈ 238 µM) | 8 mm | 10 mm | 
COC(=O)[C@H](Cc1c[nH]c2ccccc12)NC(=O)C(=O)c1cn(Cc2cn(Cc3ccccc3)nn2)c2ccccc12 | 64 µg/mL (≈ 114 µM) | 128 µg/mL (≈ 228 µM) | 9 mm | 12 mm | 
COC(=O)[C@H](Cc1c[nH]c2ccccc12)NC(=O)C(=O)c1c[nH]c2ccccc12 |  | 32 µg/mL (≈ 82.2 µM) | 14 mm |  | 
